This note sets out measurements from ChEMBL document CHEMBL1127034, “Synthesis, antiproliferative, and antiviral activity of 4-amino-1-(beta-D-ribofuranosyl)pyrrolo[2,3-d]pyridazin-7(6H)-one and related derivatives” (J Med Chem, 1993).

Test [1] has as its system L1210. Nature of the test: Tested for in vitro cell growth inhibition of L1210 cells; No significant effect. The test is classed as functional, cell-based, Mus musculus. In outline: (§1)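 L1210 cell number counted at 0, 48 and 96 h across a range of concentrations. Growth rate is the slope of semilog cell number vs time as percent of control (ratio of control to treated doubling time); the 48-96 h rate is used if growth slowed. IC50 halves growth rate. Top concentration 100 μM.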

In the next test the test system is HFF. Nature of the test: Tested for cytotoxicity in human foreskin fibroblasts at time of HCMV plaque enumeration. The test is classed as functional, cell-based. A digest of the protocol:
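HFF cells (MEM/Earle's, 10% fetal bovine serum), uninfected cells within HCMV plaque-reduction wells. Drug cytopathology scored visually at 30-fold magnification on a 0-4+ scale on the day of staining for plaque enumeration. IC50 from regression against log concentration.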

In another test the test system is Human alphaherpesvirus 1. Nature of the test: Tested for antiviral activity against Herpes simplex virus type-1 using enzyme immunoassay.
Test [2] deals with Human betaherpesvirus 5. Description: Tested for antiviral activity against human cytomegalovirus by plaque assay. The test is classed as functional, organism-based. In outline:
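Towne strain HCMV (plaque-purified P0) on HFF monolayers. Inoculum about 50 PFU in 0.2 mL; compounds dissolved in the overlay medium. IC50 from linear regression of percent inhibition vs log concentration. Ganciclovir positive control; assay sets rejected if it deviated >1.5 SD from its mean response.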

In a further test the test system is DLD-1. Description: Tested for in vitro cell growth inhibition of DLD-1 cells. The test is classed as functional, cell-based. To be noted: Homo sapiens. In outline: (§2)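 Adherent tumor lines in RPMI 1640 + 5% fetal bovine serum (UMSCC-10A: MEM-5). Cells/well: UMSCC-10A, CALU-1, NCI-H1437 and HT-29 2000; NCI-H460 1000; DLD-1 1000; SW-620 7500. Compound added 1 day after plating. Sulforhodamine B readout on day 5 (NCI-H460 and SW-620: day 4). IC50 halves growth rate vs control. Top concentration 100 μM.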

The subject of test [3] is NCI-H417. Nature of the test: Tested for in vitro cell growth inhibition of NCI-N417 cells. The test is classed as functional, cell-based. As to conditions: Homo sapiens; call rule not given here.
Test [4] in a line: Tested for in vitro cell growth inhibition of NCI-H146 cells. The test is classed as functional, cell-based. As to conditions: Homo sapiens.
The subject of test [5] is NCI-H460. Description: Tested for in vitro cell growth inhibition of NCI-H460 cells. The test is classed as functional, cell-based. As to conditions: Homo sapiens. In outline:
as §2

Test [6] has as its system Human betaherpesvirus 5. Description: Tested for antiviral activity against human cytomegalovirus by yield reduction assay. The test is classed as functional.
Test [7] is described as follows: Tested for the inhibition of KB cell growth. The test is classed as functional, cell-based. As to conditions: Homo sapiens. A digest of the protocol:
(§3)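 KB cells (MEM/Hank's, 5% fetal bovine serum). Growth measured spectrophotometrically after crystal violet staining 2 days after drug treatment. IC50 from linear regression of percent inhibition vs log concentration.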

Test [8] concerns L1210. Description: Tested for in vitro cell growth inhibition of L1210 cells. As to conditions: Mus musculus. The test is classed as functional, cell-based. A digest of the protocol: as §1
The nature of test [9]: Tested for in vitro cell growth inhibition of NCI-H1437 cells. The test is classed as functional, cell-based. To be noted: Homo sapiens. A digest of the protocol: as §2
Test [10] is filed under the species Homo sapiens. Description: Tested for in vitro cell growth inhibition of H.Ep. 2 cells. To be noted: HEp-2. The test is classed as functional, cell-based. In outline:
(§4)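 H.Ep.2 cells grown in MEM/Earle's with 15% heat-inactivated calf serum, 5% CO2. 2000 cells/well plated in 5% calf serum; compound added 1 day later. […] Top concentration 100 μM.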

For the next test, the system named is SW-620. Description: Tested for in vitro cell growth inhibition of SW-620 cells. To be noted: Homo sapiens. The test is classed as functional, cell-based. A digest of the protocol: as §2
A further test concerns HT-29. Description: Tested for in vitro cell growth inhibition of HT-29 cells. The test is classed as functional, cell-based. As to conditions: Homo sapiens. A digest of the protocol: as §2
The test system of test [11] is Calu-1. Description: Tested for in vitro cell growth inhibition of CALU-1 cells. As to conditions: Homo sapiens. The test is classed as functional, cell-based. A digest of the protocol: as §2
Test [12] in a line: Tested for in vitro cell growth inhibition of UMSCC-10A cells. The test is classed as functional, cell-based. To be noted: Homo sapiens. A digest of the protocol:
as §2

A short description of test [13]: Tested for in vitro cell growth inhibition of NCI-H1437. The test is classed as functional. To be noted: Homo sapiens. A digest of the protocol: as §2
Test [14] concerns NCI-H460. Nature of the test: Tested for in vitro cell growth inhibition of NCI-H460. As to conditions: Homo sapiens. The test is classed as functional, cell-based. In outline: as §2
Test [15] is described as follows: Tested for in vitro cell growth inhibition of […] cells. The test is classed as functional, cell-based. As to conditions: Homo sapiens. In outline: as §2
The species entered for test [16] is Homo sapiens. Nature of the test: Tested for in vitro cell growth inhibition of H. Ep. 2 cells; No significant effect. The test is classed as functional, cell-based. A digest of the protocol: as §4
In test [17] the test system is NCI-H417. Description: Tested for in vitro cell growth inhibition of NCI-N417 cells; No significant effect. The test is classed as functional, cell-based, Homo sapiens.
The nature of test [18]: Tested for in vitro cell growth inhibition of NCI-H146 cells; No significant effect. The test is classed as functional, cell-based, Homo sapiens.
The species named for test [19] is Homo sapiens. Description: Tested for in vitro cell growth inhibition of H.Ep. 2 cells; No significant effect. The test is classed as functional, cell-based. A digest of the protocol:
as §4

In test [20] the test system is Calu-1. Description: Tested for in vitro cell growth inhibition of CALU-1 cells; No significant effect. The test is classed as functional, cell-based, Homo sapiens. A digest of the protocol:
as §2

Test [21] is described as follows: Tested for the inhibition against KB cell growth. The test is classed as functional, cell-based. As to conditions: Homo sapiens. In outline:
as §3

Bounds are passed on as bounds.

A word on the IC50: it is the concentration needed to halve the response being measured. As usually defined, the IC90 is the concentration needed for an effect of 90%. Low readings indicate greater potency, high ones weaker potency.

Turning to `O=c1[nH][nH]c(=O)c2c1ccn2[C@@H]1O[C@H](CO)[C@@H](O)[C@H]1O`, the IC50 entry with L1210 [1] is “Not Active”; with HFF, greater than 100000 nM; in the test with Human alphaherpesvirus 1 it was greater than 100000 nM; with Human betaherpesvirus 5 [2], greater than 100000 nM.

With `Nc1nnc(O)c2c1c(I)cn2C1O[C@H](CO)[C@@H](O)[C@H]1O` (stereo partly specified), the IC50 in the test on DLD-1 was 70 nM; in the test with NCI-H417 [3], 280 nM; in [4] it was 420 nM; in the test on NCI-H460 [5], 200 nM; in test [7] it was 1200 nM; with HFF, 1000 nM. The half-maximal inhibitory concentration (IC50) worked out at 4500 nM in the test with Human alphaherpesvirus 1; 80 nM with L1210 [8]; 130 nM in test [9]; 76 nM in the test listed under Homo sapiens [10]; 230 nM in the test with SW-620; 400 nM in the test with Human betaherpesvirus 5 [2]. The IC50 in the test on HT-29 is 500 nM; in the test on Calu-1 [11] it was 70 nM; in test [12], 2500 nM. The compound further registered an IC90 with Human betaherpesvirus 5 [6] of 20 nM.

In the case of `Nc1ncnc2c1c(Br)cn2[C@@H]1O[C@H](CO)[C@@H](O)[C@H]1O`, it took 3500 nM to reach the 90% level with Human betaherpesvirus 5 [6] (IC90). The IC50 in test [7] is 3000 nM; with HFF, 1200 nM.

On to `Nc1nnc(O)c2c1c(Cl)cn2C1O[C@H](CO)[C@@H](O)[C@H]1O` (stereo partly specified), for which the IC90 in the test on Human betaherpesvirus 5 [6] is 700 nM. Also, the IC50 in test [7] came out at 6100 nM; in the test with HFF it was 2100 nM; in the test on Human alphaherpesvirus 1 it was 6800 nM; in the test on L1210 [8], 230 nM; with Human betaherpesvirus 5 [2] it was 200 nM.

As to `Nc1n[nH]c(=O)c2c1c(Br)cn2[C@@H]1O[C@H](CO)[C@@H](O)[C@H]1O`, the IC50 in test [13] was 500 nM; in the test on NCI-H460 [14], 500 nM; in [7] it was less than 1200 nM; in the test with HFF it was 2500 nM; in the test with Human alphaherpesvirus 1, 2000 nM; in the test on L1210 [8], 100 nM. The IC50 in the test filed under Homo sapiens [10] came out at 200 nM; with Human betaherpesvirus 5 [2], 100 nM; in [15], 1300 nM; with Calu-1 [11], 230 nM. In the test on Human betaherpesvirus 5 [6], this compound displayed an IC90 of 40 nM.

For `Nc1nncc2c1ccn2C1O[C@H](CO)[C@@H](O)[C@H]1O` (stereo partly specified), the 50% inhibitory concentration (IC50) result in the test on L1210 [1] is “Not Active”; in the test with HFF, greater than 100000 nM; with Human alphaherpesvirus 1, greater than 100000 nM; in the test on Human betaherpesvirus 5 [2] it was greater than 100000 nM; in the test filed under Homo sapiens [16] it was “Not Active”.

As for `Nc1nc2c(ncn2COC(CO)CO)c(=O)[nH]1` [GANCICLOVIR], it took 1800 nM to reach the 90% level with Human betaherpesvirus 5 [6] (IC90). For the same compound, the IC50 was greater than 100000 nM in test [7], greater than 100000 nM with HFF, 3500 nM in the test with Human alphaherpesvirus 1 and 7700 nM in the test on Human betaherpesvirus 5 [2].

`Nc1nnc(O)c2c1ccn2[C@@H]1O[C@H](CO)[C@@H](O)[C@H]1O`: the IC50 result in the test with NCI-H417 [17] was “Not Active”; in test [18], “Not Active”; in the test filed under Homo sapiens [19], “Not Active”; in the test with HFF, greater than 100000 nM; in the test on Human alphaherpesvirus 1, 90000 nM; with L1210 [8] it was 74000 nM. In addition, the IC50 is greater than 100000 nM in the test on Human betaherpesvirus 5 [2] and “Not Active” in the test with Calu-1 [20].

For `Nc1nncc2c1c(Br)cn2C1O[C@H](CO)[C@@H](O)[C@H]1O` (stereo partly specified), the IC50 with NCI-H460 [5] amounted to 11000 nM; in [7], 12000 nM; with HFF, 100000 nM; in the test on Human betaherpesvirus 5 [2], 121000 nM; in the test on Calu-1 [11], 11000 nM. This compound came in with an IC90 in the test with Human betaherpesvirus 5 [6] of 1400 nM.

`Nc1ncnc2c1ccn2[C@@H]1O[C@H](CO)[C@@H](O)[C@H]1O` [TUBERCIDIN]: the figures for the IC50 (with L1210 [8]; in test [21]) were 43 nM and 1000 nM, respectively.
